This sample holds only a part of the variants without activity.
B1: tRNA (parent)
chain: GUUCCGUUGGCGUAAUGGUAACGCGUCUCCCUCCUAAGGAGAAGACUGCGGGUUCGAGUCCCGUACGGAACG

Variants of: B1
Test: yeast fitness relative to wild type (ratio to wild type); higher = fitter; tRNA-Arg(CCU), competitive growth, 37 C, YPD
How it was run: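 Variants of the tRNA-Arg(CCU) gene were chemically synthesised with a 3% per-site mutation rate across 69 sites and placed at the native genomic locus in Saccharomyces cerevisiae. Six parallel replicates of the pooled strains were competed in YPD at 37°C for 24 hours, and gene amplicons from the start and end populations were read by 100-nucleotide paired-end sequencing. Darwinian fitness relative to wild type was derived from changes in genotype frequencies. Genotypes required ≥ 100 starting reads, and estimates < 0.5 were set to 0.5.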

| Variant | yeast fitness |
| --- | --- |
| GGUCCGUUCGCGUAGUGGUAACGCGUCUCCCUCCUAAGGAGAAGACUGCGGGUUCGAGUCCCGUACGGAACG | ≤ 0.5 |
| GGUCCGUUGGCAUAAUGGUAACGCGUCUCCCUCCCAAGGAGAAGACUGCGGGUUCGAGUCCCGUACGGAACG | ≤ 0.5 |
| GGUCCGUUCGCAUAAUGGUAACGCGUCUCCCUCCUAAGGAGCAGAAUGCGGGUUCGAGUCCCGUACGCAACG | ≤ 0.5 |
| GGUCCGUUGGCUUAAUGGUAACGCGUCUCCCUCCUAAGGAGAUGACUGCGGGUUCGAGUCCCGUACGGAACG | 0.631 |
| GGUCCGUUGGCCUAAUGGUAACGCGUCUCCCUCCUAAGGAGAAGACUGUGGGUUCGAGUCCCGUAUGGAACG | ≤ 0.5 |
| GGUCCGUUGGCGUAAUGCUAACGCGACUCCCUUCUAAGGAGAAGAUUGCGGGUUCGCGUCCCGUACGGAACG | ≤ 0.5 |
| GGUCCGUUGGCGUAAUGGUAACGCGUCUCCCUCCUAAGGAGAACACUGCGGGUUCGACUCCCGUACGGAACG | 0.647 |
| GGUCCGUUGGCGUAAUAGUAACGUGUCUCCCUCCUUUGGAGAAGACUGCGGGUUCGAGUCCCGUACGGAACG | 0.585 |
| GGUCCGUUGGCAAAAUGGUAACGCCUCACCCUACUAAGGAGAAGACUGCGGGUUCGAGUCCCCCAUGGAACG | ≤ 0.5 |
| GGUCCGUUCGCGUAAUGGUGACGCAUCUCCCUCCUAAGGAGCAGAGUGUGGGUUCGAGUCCCGUACGGCACG | ≤ 0.5 |
| GGUCCGUUCGCGUAAUGGUGACGCGUCUCCCUCCUAAGGAGCAGAGUGUGGGUUCGAGUCCCGUACGGAACG | 0.602 |
| GGUCCGUUAGCGUAAUGGUAACGCGUCUCCCUCCUGAGGAGAAGACUGCGGGUUCGGGUUCCGUACGGAACG | 0.672 |
| GGUCCGUUCGCGUAAUGGUGACGCGUCUCCCUCCUAAGGAGCAGAGUGUGGGUUCGAGUCCCGUAUGGCACG | ≤ 0.5 |
| GGUCCGUUGGCGUAAUGAUAACGCGUCUGCGUCCUAAGGAGAAGACUGCGGGUUCGAGUCCCGUACGGAACG | ≤ 0.5 |
| GGUCCGUUCGCGUAAUGGUGACGCGUCUCCCUCCUAAGGAGCAGAGUGUGGGUUCGAGUCCCAUACGGCACG | ≤ 0.5 |
| GGUCCGUUGGCGUAAUGGUAACGCGUCUCCCUCCUAACGAGAAGACUGCGGGUUCGAGUCCCGUACGGAACG | 0.606 |
| GGUCCGUUCGCGUAAUGGUAACGCGUCUCCCUCCUAAGGAGAAGACUGCGGGUUCGAGUCCCGUCCGGAACG | 0.548 |
| GGUCCGUUGGCGUAAUGGUAACGCAUCUCCCUCCUAAGGAGAAGACUGCGGGUUCGAGUCCCGUACGGAACG | 0.986 |
| GGUCCGUUGGCGUAAUGGUAACGCAUCUCCCUCCUAAGGAGAAGACUGCGGGAUCGAGUCCCAUACGGAACG | 0.563 |

| Variant | yeast fitness |
| --- | --- |
| GGUCCGUUGGCGUAAUGGUAACGCGUCUCCCUCCUAAGGAGAAGACUACGGGUUCGAAUCCCGUACGGAACG | 0.614 |
| GGUCCGUUGACGUAAUGGUAACGCGUCUCCCUCCUAAGGAGAAGACUGCGGGUUCGAGUCCCGUACGGCACG | ≤ 0.5 |
| GGUCCGUUGGCCUAAUGGUAACGCGUCUCCCUCCUAAGGAGAAGACUGCGGGUUCGAGUCCCGUACGGAACG | 0.757 |
| GGUCCGUUGGCGUAAUGAUAACGCGUCUGCGUCCUAAGGAGAAGACUGCGGAUUCGAGUCCCGUACGGAACG | ≤ 0.5 |
| GGUCCGUUAGCGUAAUGGUAACGCGUCUCCCUCCUAAGGAGAAGACUGCGGGUUCGAGUCCCGUACGGAACG | 1.01 |
| GGUCCGUUGGCGUAAUGGUAACGCGUCUCCCUCCUAAGGAGAACACUGCGGGUUGGAGUCCCGUACGGAACG | ≤ 0.5 |
| GGUCCGUUAGCGUAAUGGUAACGCGUCUCCCUCCUAAGGAGAAGACUGCGGGUUCGAGUCCCGUACGGUACG | 0.577 |
| GGUCCGUUGGCGUAAUGGUAACGCAUCUCCCUCCUAAGGAGAAGACUGCGGGAUCGAGUCCCGUACGGAACG | ≤ 0.5 |
| GGUCCGUUGGCGUAAUGCUAACUCGUCUCCCUCCUAAGGAGAAGACUGCGGGUUCGAGUCCCGAACGGAACG | 0.606 |
| GGUCCGUUGCCGUAAUGGUAACGCGUCUCCCUCCUAAGGAGAAGACUGCGGGUUCGAGUCCCGUACGGAACG | 0.527 |
| GGUCCGUUCGCGUCAUGGUAACGCGUUUCCCUCCUAAGGAGAAGACUGCGGGUUCGAAUCCCGUACGGAACG | ≤ 0.5 |
| GGUCCGUUGGCGUAAUGCUAACUCGUUUCCCUCCUAAGGAGAAGACUGCGGGUUCGAGUCCCGAACGGAACG | ≤ 0.5 |
| GGUCCGUUCGCGUAAUGGUAACGCGUCUCCCUCCUAAGGAGAAGACUGCGGGUUCGAGUCCCGUCCGAAACG | ≤ 0.5 |
| GGUCCGUUGGCCUAAUGGUAACGCGUCUCCCUCCUAAGGAGAAGACUGUGGGUUCGAGUCCCGUACGGAACG | ≤ 0.5 |
| GGUCCGUUGCCGUAAUGGUAACGCGUCUCCCUCCUAAGGGGAAGACUGCGGGUUCGGGUCCCGUACGGAACG | ≤ 0.5 |
| GGUCCGUUGGCGUAAUGGUAACGCGUCUCCCUCCUAAGGAGAAGACUCCGGGUUCGAGUCCCGUAUGGAACG | 0.519 |
| GGUCCGUUGGCGUAAUGGUAACGCGUCUCCCUCCUAAGGAGAAGACUACGGGUUCGACUCCCGUUCCGAACG | ≤ 0.5 |
| GGUCCGUUGGCAAAAUGGUAACGCCUCACCCUACUAAGGAGAAGACUGCGGGUUCGAGUCCCCCACGGAACG | ≤ 0.5 |
| GGUCCGUUGGCGUAAUGGUAACGCCUCGCCCUCCUAAGGAGCAGACUGCGGGUUCGAGUCUCGUACGGAACG | ≤ 0.5 |

From the RNAGym collection of RNA variant scans (doi:10.1126/science.aae0568)
